High-throughput results from PubChem.
Beta cell apopt – beta cell apoptosis inhibition; 0.8% of 300,000 active; INS-1E cytokine-induced death, ATP luminescence, 48 h; percent of positive-control rescue, neutral wells zero; AID 435005; protection from apoptosis, % (concentration not given with the values);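 active means Every replicate reaches about 75%, or at least half do and their mean reaches it too, limit read from the data; inconclusive means At least half of replicates reach the limit but their mean does not; inactive means Under half of replicates reach the limit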;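 further: 0% = cytokine-treated negative control wells and 100% = positive control rescue; higher means more ATP so stronger rescue from cytokine killing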
SKKanGAS inh – inhibitors of SKKanGAS S. pyogenes growth in kanamycin (SK-promoter or general growth effect); BacTiter-Glo, 6 h; inhibition, % at 7.5 µM; 1.3% of 300,000 active; AID 1662;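 active means mean replicate score, as percent of positive control median, at least 50; inconclusive means mean below 50 but one replicate at or above 50; inactive means mean and every replicate below 50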;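 further: strain carries kanamycin resistance gene driven by streptokinase promoter and grows in 40 µg/ml kanamycin; loss of luminescence reflects streptokinase promoter inhibition or plain growth inhibition; 0% = median of DMSO wells and 100% = positive control at its reference dose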
Mdm2-MdmX inh – human Mdm2/MdmX binding inhibition; SaOS-2 split-luciferase Mdm2/MdmX complementation, luminescence; O15151+Q00987; inhibition, % at 8 µM; 3% of 330,000 active; AID 485346;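 active means inhibition of at least 50% at 8 µM in the primary screen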
Target sequence (O15151 whole entry, looked up): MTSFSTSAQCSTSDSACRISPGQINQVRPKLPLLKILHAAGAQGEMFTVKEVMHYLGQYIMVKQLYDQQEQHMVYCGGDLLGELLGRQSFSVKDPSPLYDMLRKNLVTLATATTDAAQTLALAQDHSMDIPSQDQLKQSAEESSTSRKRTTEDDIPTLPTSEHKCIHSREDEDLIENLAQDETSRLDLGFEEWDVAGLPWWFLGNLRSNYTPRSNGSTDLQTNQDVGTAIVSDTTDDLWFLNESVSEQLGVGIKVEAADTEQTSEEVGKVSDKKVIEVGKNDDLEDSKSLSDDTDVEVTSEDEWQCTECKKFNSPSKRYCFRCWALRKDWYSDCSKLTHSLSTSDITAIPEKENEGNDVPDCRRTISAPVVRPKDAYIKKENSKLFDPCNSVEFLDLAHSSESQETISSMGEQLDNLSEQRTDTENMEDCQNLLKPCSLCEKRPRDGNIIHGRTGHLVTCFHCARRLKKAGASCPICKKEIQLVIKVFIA
Target sequence (Q00987 whole entry, looked up): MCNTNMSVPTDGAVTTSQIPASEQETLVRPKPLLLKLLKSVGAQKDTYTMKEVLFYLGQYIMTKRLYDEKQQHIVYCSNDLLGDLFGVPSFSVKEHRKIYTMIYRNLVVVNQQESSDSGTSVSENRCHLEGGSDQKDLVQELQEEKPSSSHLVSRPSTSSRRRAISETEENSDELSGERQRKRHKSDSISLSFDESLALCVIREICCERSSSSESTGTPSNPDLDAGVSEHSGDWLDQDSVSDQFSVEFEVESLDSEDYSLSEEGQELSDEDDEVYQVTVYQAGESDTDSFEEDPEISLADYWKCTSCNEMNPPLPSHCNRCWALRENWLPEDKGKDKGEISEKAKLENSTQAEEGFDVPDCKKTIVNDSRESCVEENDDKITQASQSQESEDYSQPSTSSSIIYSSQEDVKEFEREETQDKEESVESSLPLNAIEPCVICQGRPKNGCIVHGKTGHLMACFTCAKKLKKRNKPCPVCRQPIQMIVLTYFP
CSC inhib – cancer stem cell inhibition | AID 2717 | inhibition, % at 7.5 µM | 1.1% of 300,000 active | cancer stem cell-like cells viability, luminescence; in the data active means inhibition above about 75%; inconclusive means no clear call, values can overlap the other calls; tested in HMLE shEcad cells
T cruzi inh – T. cruzi replication inhibition | T. cruzi beta-gal in NIH3T3, luminescence, 90 h | inhibition, % (concentration not given with the values) | 1.4% of 300,000 active;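 active means mean inhibition across valid replicates above about 55%, limit read from the data; inconclusive means mean below that limit but half or more replicates reach it; inactive means mean below it, under half of replicates reach it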;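 further: signal also drops with host cell toxicity which is not excluded here; 0% = plate median of DMSO wells and 100% = zero luminescence signal; higher percent means less beta-gal luminescence so fewer parasites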
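Incubation – ≥90 h infection period, 3 h prior cell attachment · System – NIH/3T3 fibroblasts plus reporter T. cruzi · Doses – compound pinned at 50 nL/well, DMSO · Read-out basis – percent inhibition of parasite-derived β-gal signal · Signal – luminescent β-galactosidase signal after 60 min lysis · Also added – 5000 T. cruzi trypomastigotes/well · Medium – Low-serum DMEM with 2% FBS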
Calb FLC – affects C. albicans growth with fluconazole | AID 1979 | 0.57% of 300,000 active | C. albicans CaCi-2 (fluconazole-resistant clinical isolate) + fluconazole, Alamar Blue growth, 48 h | growth inhibition, % (test concentration not listed);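 active means growth inhibition above about 58% in most replicates, limit read from the data, passing the limit was not always enough; inconclusive means exactly half the replicates above a set limit; inactive means most replicates below a set limit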;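 further: all wells also contain fluconazole at 8 µg/ml as a sub-toxic cotreatment; 0% = median of DMSO wells and 100% = median of geldanamycin control wells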
* = called active by the depositor; ? = inconclusive; . = not tested or not shown. Only some compounds are listed: those with a hit (about 5.7% of all), similar ones and a draw of the others.

SMILES | Beta cell apopt | SKKanGAS inh | Mdm2-MdmX inh | CSC inhib | T cruzi inh | Calb FLC
Cc1ccc(S(=O)(=O)N2CCN(C(=O)CCC(=O)NCc3cccc(C(F)(F)F)c3)CC2)cc1 | 4.9 | -6.7 | -5.9 | 5.7 | -5.7 | -4.6
O=C(N/N=C/c1cc(O)ccc1Br)c1cccnc1 | . | 110.8* | 26.3 | . | -27.3 | 2.8
O=C(Nc1sc2c(c1C(=O)O)CCCCC2)c1ccco1 | 0.5 | -14.6 | -12.7 | 28.6 | -44.1 | 25.1
OC(COc1ccc2ccccc2c1Br)Cn1ccnc1 (stereo unspecified) | -1.4 | 5.6 | 14.1 | -9.2 | 63.4* | 7.9
O=C(c1ccc(O)cc1)c1ccc(C(=O)c2ccc(O)cc2)cc1 | -0.7 | 83.0* | -23.4 | 18.6 | 2.9 | -4.1
Cc1cc2nc(-c3ccc[nH]c3=O)n(Cc3ccc(F)cc3)c2cc1C | 4.8 | -2.3 | -21.8 | -14.4 | 5.6 | -3.3
CC1CCCN(C(=O)C(=O)c2cn(CC(=O)N3CCCCCC3)c3ccccc23)C1 (stereo unspecified) | 0.0 | 11.6 | 18.9 | . | 61.9* | -6.0
Cn1c(SCC(=O)Nc2cccc(C(=O)O)c2)nnc1-c1cc2cc(Br)ccc2o1 | . | 7.5 | -7.9 | -7.3 | -17.7 | -14.2
CC(=O)N(CCC(Cc1ccccc1)c1ccc2c(c1)OCO2)Cc1ccc(Cl)cc1 (stereo unspecified) | -0.3 | 64.0* | 25.5 | -5.4 | 63.5* | -0.4
C[C@H](CO)N1C[C@H](C)[C@@H](CN(C)C(=O)NC2CCCCC2)Oc2c(NC(=O)c3ccncc3)cccc2C1=O | -2.4 | . | -0.7 | -2.9 | . | .
N[C@@H](Cc1ccccc1)C(=O)N1CCC(C(=O)NCC(=O)NCC(=O)O)CC1 | 0.5 | -0.5 | 5.2 | -11.6 | -6.6 | -2.6
CC(C)Oc1ccc(/C=N/NC(=O)c2ccc(N(Cc3ccccc3)S(C)(=O)=O)cc2)cc1 | -4.0 | -1.9 | -11.2 | 8.5 | 13.2 | 31.3
COc1ccc(NC(=O)c2cccc(-c3ccc(O)cc3)c2)cn1 | 8.8 | 52.9* | 37.2 | 85.6* | -3.2 | 14.5
O=c1c2cc(Br)ccc2nc(-c2ccc(Cl)cc2)n1O | 5.5 | 89.2* | . | 23.7 | -22.1 | 23.8
O=C(NCCN1CCCC1)c1ccccc1Cl | -0.7 | 2.2 | -2.6 | -2.1 | 2.4 | 1.9
O=C1C(Nc2ccc(O)cc2)=C/C(=N/S(=O)(=O)c2cccs2)c2ccccc21 | . | 87.3* | . | . | 58.3* | 27.7
S=C(NCCC(c1ccccc1)c1ccccc1)Nc1cccc(Cl)c1 | -0.7 | 101.7* | -2.9 | 122.5* | 44.5 | -6.9
CCOc1ccc(/C=N/NC(=O)Cc2csc(Nc3cccc(C(F)(F)F)c3)n2)cc1 | -4.0 | 80.1* | 21.2 | -2.7 | 5.5 | -5.0
NC(=S)N=Nc1ccc(NN=C(N)N)cc1 | 32.9 | 105.6* | 32.5 | -12.0 | -19.9 | .
COc1ccc(C2/C=C\CN(C(=O)c3ccccc3)[C@H](Cc3ccccc3)C(=O)N2Cc2ccc(F)cc2)cc1 (stereo partly specified) | 93.7* | 18.0 | 31.4 | 26.1 | 15.8 | 18.0
CCOc1cc(/C=C(\C#N)C(=O)NCC2CCCO2)ccc1OCC(N)=O (stereo unspecified) | 0.1 | -17.7 | 14.9 | 0.3 | -13.0 | 105.1*
CCc1cc(CNC(=O)c2ccc3nc(Cc4ccc(OC)c(OC)c4)oc3c2)on1 | 107.2* | -5.6 | 15.5 | -9.2 | -7.9 | 9.0
Nc1ccc(-c2cc(-c3ccc(N)cc3)nc(-c3ccccc3)n2)cc1 | -2.0 | 2.5 | 15.4 | -0.9 | 8.4 | 1.9
CC(C)C(NC(=O)c1cccc(S(=O)(=O)N2CCOCC2)c1)C(=O)NCc1ccc(Cl)cc1 (stereo unspecified) | . | . | 12.6 | . | . | .
COc1ccc(-c2cn3cc(C(F)(F)F)cc(Cl)c3n2)cc1 | -2.4 | -1.0 | -299.4 | 127.2* | 20.6 | -3.9
SMILES | Beta cell apopt | SKKanGAS inh | Mdm2-MdmX inh | CSC inhib | T cruzi inh | Calb FLC
O=C(Nc1cccc(C(F)(F)F)c1)Oc1ccc(Cl)c2cccnc12 | 115.5* | 99.3* | . | 43.2 | 69.4* | 37.8
CCc1sc(N(C(=O)Cc2ccccc2)c2ccc(F)cc2)nc1-c1ccccc1 | 9.5 | 55.0* | 1.1 | 46.7 | 1.6 | -2.2
Cc1ccc2oc(C(=O)NCc3ccc4c(c3)OCO4)c(C)c2c1 | -5.6 | -4.1 | 17.4 | 22.6 | 1.6 | -11.6
Cc1cccc(C)c1OCCCCN1CCNCC1 | -7.6 | 5.2 | 19.2 | 35.3 | 17.0 | -5.7
Cc1c(C(=O)NCc2ccc3c(c2)OCO3)oc2ccc(S(=O)(=O)N3CCC(C)CC3)cc12 | 2.1 | -3.6 | 32.3 | -0.5 | 55.8* | -11.1
CC(=O)N/C(=C\c1ccc(C)o1)C(=O)NCc1ccccc1 | -7.0 | -0.8 | -3.7 | -3.3 | -0.3 | -6.1
O=C(CCc1ccccc1)NNC(=O)COc1ccccc1Cl | -3.0 | -1.8 | -10.6 | -1.2 | -2.0 | 0.5
Cc1ccccc1N1CCN(CCN2C(=O)CC(=C3c4ccccc4-c4ccccc43)C2=O)CC1 | -5.1 | -0.7 | 1.4 | -1.8 | 7.1 | 89.9*
CN(C)c1ccc(/C=C2\SC(N3CCCCC3)=NC2=O)cc1 | . | -7.0 | 30.2 | -7.1 | 19.2 | -8.1
COc1ccc(C(=O)NC(=S)Nc2ccccc2N2CCCCC2)cc1[N+](=O)[O-] | 0.1 | 9.4 | 17.0 | 101.3* | 39.1 | -26.1
CC(=O)c1ccc(OCCn2c(SCC(=O)O)nc3ccccc32)cc1 | 0.4 | 6.0 | -5.0 | -0.1 | -5.0 | 2.0
O=C(Nc1ccccc1)c1sccc1Oc1ccc([N+](=O)[O-])cc1F | -7.4 | 13.6 | 4.1 | . | 63.2* | 18.8
CCOCCCNc1ncnc2c1[nH]c1ccccc12 | 78.3* | 0.1 | 25.4 | -5.2 | 9.4 | .
Cc1ccc(C2(C)NC(=O)N(CC(=O)NC3CCCCC3)C2=O)cc1 (stereo unspecified) | . | . | 20.9 | . | . | .
CCn1c(=O)cc(SCC(=O)Nc2ccc(Cl)cc2)c2ccccc21 | . | 12.0 | 31.0 | -4.2 | 14.6 | -10.4
CCOC(=O)c1ccc(-n2c(O)c(/C=N/NC(=O)C3COc4ccccc4O3)c3ccccc3c2=O)cc1 (stereo unspecified) | 2.2 | 102.9* | 17.2 | 35.3 | 0.0 | -3.0
CC1Cc2cc(S(=O)(=O)N3CCC(C(=O)N4CCN(c5ccccc5F)CC4)CC3)ccc2N1C(=O)C1CC1 (stereo unspecified) | 74.9* | -4.0 | 46.9 | 15.4 | 4.6 | -3.4
CCOc1cc(/C=C2\N=C(SC(C)C(N)=O)N(c3ccc(OC(F)F)cc3)C2=O)ccc1O (stereo unspecified) | 17.1 | 25.8 | 22.3 | 102.5* | -15.1 | 14.1
Nc1ncnc2c1ncn2[C@@H]1O[C@H](CNCc2ccc(-c3cc(C(F)(F)F)ccc3Cl)o2)[C@@H](O)[C@H]1O | . | . | -8.8 | . | . | .
COc1ccc2oc(C(=O)OCC(=O)N(Cc3ccccc3)C(C)(C)C)c(C)c2c1 | 2.5 | 11.8 | 31.8 | 2.0 | -10.0 | -5.5
CCC(C)n1c(C)nc2c(c1=O)c1nc3ccccc3nc1n2CCC1=CCCCC1 (stereo unspecified) | 10.5 | 39.8 | 6.6 | 18.4 | 58.5* | -0.7
CCOc1ccc(C(=O)c2ccccc2C(=O)O)cc1OCC | -6.5 | -1.9 | 1.7 | -19.3 | -7.2 | -2.6
O=C(NC(=S)NNC(=O)c1cccs1)c1ccccc1 | 9.4 | 86.4* | 25.6 | 3.1 | -4.7 | 0.2
CCOc1cc(/C=C2/SC(=S)N(Cc3ccccc3)C2=O)ccc1O | 0.1 | 23.8 | 0.8 | 76.3* | -3.3 | 16.0
